From ChEMBL document CHEMBL4689842, “EUbOPEN Chemogenomics Library wave 1” (2021)
Where “and” joins values, the source holds several entries; their conditions need not be identical. Equal values may be shown once.

Tested on: HEK-293T
Test: Multiplex assay against HEK293T;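 on Population Tubulin-Different-Phenotype (%): share of the cells with healthy nuclei that show this phenotype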
Assay type: toxicity, cell-based
Details: human
Summary of the method: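 Hoechst33342, BioTracker Green Microtubule Cytoskeleton Dye, MitoTracker Red and Annexin V Alexa Fluor 680 were added to live cells at seeding, and imaging on a CQ1 microscope at 37°C and 5% CO2 followed compound addition. Gating by CellPathfinder machine learning separated cells into Hoechst high-intensity objects or normal cells, then normal cells into healthy, pyknosed or fragmented nuclei, then pyknosed cells into mitotic or apoptotic. Per cents of healthy-nucleus cells are reported for the tubulin, mitochondrial-mass and membrane-permeability phenotypes.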

[1] = 12 h, 1 µM, compound concentration 1 uM, replicate 1
[2] = 12 h, 1 µM, compound concentration 1 uM, replicate 2
[3] = 12 h, 10 µM, compound concentration 10 uM, replicate 1
[4] = 12 h, 10 µM, compound concentration 10 uM, replicate 2
[5] = 24 h, 1 µM, compound concentration 1 uM, replicate 1
[6] = 24 h, 1 µM, compound concentration 1 uM, replicate 2
[7] = 24 h, 10 µM, compound concentration 10 uM, replicate 1
[8] = 24 h, 10 µM, compound concentration 10 uM, replicate 2
[9] = 48 h, 1 µM, compound concentration 1 uM, replicate 1
[10] = 48 h, 1 µM, compound concentration 1 uM, replicate 2
[11] = 48 h, 10 µM, compound concentration 10 uM, replicate 1
[12] = 48 h, 10 µM, compound concentration 10 uM, replicate 2

## CN(C)C(=O)N[C@H]1CC[C@H](CCN2CCN(c3cccc(Cl)c3Cl)CC2)CC1.Cl [CARIPRAZINE HYDROCHLORIDE]
[1]
  Population Apoptotic (%): 48%
  Population Fragmented Nuclei (%): 12%
  Population Healthy Nuclei (%): 44%
  Population Hoechst High Intensity Objects (%): 13%
  Population Membrane Permeable-Phenotype (%): 1%
  Population Mitochondria Different-Phenotype (%): 88%
  Population Mitotic Cells (%): 51%
  Population Normal (%): 86%
  Population Pyknosed Nuclei (%): 42%
  Population Tubulin-Different-Phenotype (%): 59%
  Total Cell Count: 326
[2]
  Population Apoptotic (%): 20%
  Population Fragmented Nuclei (%): 4%
  Population Healthy Nuclei (%): 42%
  Population Hoechst High Intensity Objects (%): 4%
  Population Membrane Permeable-Phenotype (%): 2%
  Population Mitochondria Different-Phenotype (%): 32%
  Population Mitotic Cells (%): 79%
  Population Normal (%): 95%
  Population Pyknosed Nuclei (%): 53%
  Population Tubulin-Different-Phenotype (%): 24%
  Total Cell Count: 213
[3]
  Population Apoptotic (%): 85%
  Population Fragmented Nuclei (%): 7%
  Population Healthy Nuclei (%): 25%
  Population Hoechst High Intensity Objects (%): 15%
  Population Membrane Permeable-Phenotype (%): 1%
  Population Mitochondria Different-Phenotype (%): 98%
  Population Mitotic Cells (%): 14%
  Population Normal (%): 84%
  Population Pyknosed Nuclei (%): 67%
  Population Tubulin-Different-Phenotype (%): 98%
  Total Cell Count: 285
[4]
  Population Apoptotic (%): 83%
  Population Fragmented Nuclei (%): 4%
  Population Healthy Nuclei (%): 16%
  Population Hoechst High Intensity Objects (%): 6%
  Population Membrane Permeable-Phenotype (%): 6%
  Population Mitochondria Different-Phenotype (%): 96%
  Population Mitotic Cells (%): 16%
  Population Normal (%): 93%
  Population Pyknosed Nuclei (%): 79%
  Population Tubulin-Different-Phenotype (%): 93%
  Total Cell Count: 210
[5]
  Population Apoptotic (%): 46%
  Population Fragmented Nuclei (%): 14%
  Population Healthy Nuclei (%): 57%
  Population Hoechst High Intensity Objects (%): 11%
  Population Membrane Permeable-Phenotype (%): 1%
  Population Mitochondria Different-Phenotype (%): 77%
  Population Mitotic Cells (%): 53%
  Population Normal (%): 88%
  Population Pyknosed Nuclei (%): 27%
  Population Tubulin-Different-Phenotype (%): 55%
  Total Cell Count: 379
[6]
  Population Apoptotic (%): 12%
  Population Fragmented Nuclei (%): 2%
  Population Healthy Nuclei (%): 63%
  Population Hoechst High Intensity Objects (%): 2%
  Population Membrane Permeable-Phenotype (%): 4%
  Population Mitochondria Different-Phenotype (%): 34%
  Population Mitotic Cells (%): 87%
  Population Normal (%): 97%
  Population Pyknosed Nuclei (%): 33%
  Population Tubulin-Different-Phenotype (%): 33%
  Total Cell Count: 275
[7]
  Population Apoptotic (%): 90%
  Population Fragmented Nuclei (%): 11%
  Population Healthy Nuclei (%): 29%
  Population Hoechst High Intensity Objects (%): 14%
  Population Membrane Permeable-Phenotype (%): 0%
  Population Mitochondria Different-Phenotype (%): 98%
  Population Mitotic Cells (%): 9%
  Population Normal (%): 85%
  Population Pyknosed Nuclei (%): 59%
  Population Tubulin-Different-Phenotype (%): 100%
  Total Cell Count: 289
[8]
  Population Apoptotic (%): 87%
  Population Fragmented Nuclei (%): 3%
  Population Healthy Nuclei (%): 37%
  Population Hoechst High Intensity Objects (%): 7%
  Population Membrane Permeable-Phenotype (%): 2%
  Population Mitochondria Different-Phenotype (%): 97%
  Population Mitotic Cells (%): 12%
  Population Normal (%): 92%
  Population Pyknosed Nuclei (%): 58%
  Population Tubulin-Different-Phenotype (%): 96%
  Total Cell Count: 241
[9]
  Population Apoptotic (%): 29%
  Population Fragmented Nuclei (%): 9%
  Population Healthy Nuclei (%): 78%
  Population Hoechst High Intensity Objects (%): 7%
  Population Membrane Permeable-Phenotype (%): 0%
  Population Mitochondria Different-Phenotype (%): 37%
  Population Mitotic Cells (%): 70%
  Population Normal (%): 92%
  Population Pyknosed Nuclei (%): 12%
  Total Cell Count: 609
[10]
  Population Apoptotic (%): 10%
  Population Fragmented Nuclei (%): 6%
  Population Healthy Nuclei (%): 80%
  Population Hoechst High Intensity Objects (%): 2%
  Population Membrane Permeable-Phenotype (%): 2%
  Population Mitochondria Different-Phenotype (%): 15%
  Population Mitotic Cells (%): 89%
  Population Normal (%): 97%
  Population Pyknosed Nuclei (%): 13%
  Population Tubulin-Different-Phenotype (%): 35%
  Total Cell Count: 516
[11]
  Population Apoptotic (%): 78%
  Population Fragmented Nuclei (%): 16%
  Population Healthy Nuclei (%): 41%
  Population Hoechst High Intensity Objects (%): 15%
  Population Membrane Permeable-Phenotype (%): 0%
  Population Mitochondria Different-Phenotype (%): 99%
  Population Mitotic Cells (%): 21%
  Population Normal (%): 84%
  Population Pyknosed Nuclei (%): 42%
  Population Tubulin-Different-Phenotype (%): 94%
  Total Cell Count: 342
[12]
  Population Apoptotic (%): 82%
  Population Fragmented Nuclei (%): 7%
  Population Healthy Nuclei (%): 51%
  Population Hoechst High Intensity Objects (%): 6%
  Population Mitochondria Different-Phenotype (%): 95%
  Population Mitotic Cells (%): 17%
  Population Normal (%): 93%
  Population Pyknosed Nuclei (%): 41%
  Population Tubulin-Different-Phenotype (%): 92%
  Total Cell Count: 274

## CN1C(=O)c2sccc2N(C)c2nc(Nc3ccc(S(N)(=O)=O)cc3)ncc21
[3]
  Population Apoptotic (%): 16% and 18%
  Population Fragmented Nuclei (%): 26% and 12%
  Population Healthy Nuclei (%): 60% and 76%
  Population Hoechst High Intensity Objects (%): 18% and 7%
  Population Membrane Permeable-Phenotype (%): 4% and 3%
  Population Mitochondria Different-Phenotype (%): 4% and 2%
  Population Mitotic Cells (%): 83% and 81%
  Population Normal (%): 81% and 92%
  Population Pyknosed Nuclei (%): 13% and 11%
  Population Tubulin-Different-Phenotype (%): 0%
  Total Cell Count: 672 and 727
[4]
  Population Apoptotic (%): 8% and 7%
  Population Fragmented Nuclei (%): 8% and 4%
  Population Healthy Nuclei (%): 86% and 85%
  Population Hoechst High Intensity Objects (%): 1% and 2%
  Population Membrane Permeable-Phenotype (%): 1% and 0%
  Population Mitochondria Different-Phenotype (%): 7% and 9%
  Population Mitotic Cells (%): 91% and 92%
  Population Normal (%): 98% and 97%
  Population Pyknosed Nuclei (%): 4% and 10%
  Population Tubulin-Different-Phenotype (%): 4% and 1%
  Total Cell Count: 1564 and 1180
[7]
  Population Apoptotic (%): 19% and 15%
  Population Fragmented Nuclei (%): 14% and 20%
  Population Healthy Nuclei (%): 79% and 69%
  Population Membrane Permeable-Phenotype (%): 5%
  Population Mitochondria Different-Phenotype (%): 2% and 3%
  Population Mitotic Cells (%): 80% and 84%
  Population Normal (%): 95% and 82%
  Population Pyknosed Nuclei (%): 6% and 10%
  Population Tubulin-Different-Phenotype (%): 1%
  Total Cell Count: 894 and 614
[8]
  Population Apoptotic (%): 6% and 4%
  Population Fragmented Nuclei (%): 25% and 12%
  Population Healthy Nuclei (%): 71% and 80%
  Population Hoechst High Intensity Objects (%): 2%
  Population Membrane Permeable-Phenotype (%): 3% and 1%
  Population Mitochondria Different-Phenotype (%): 1%
  Population Mitotic Cells (%): 93% and 95%
  Population Normal (%): 97%
  Population Pyknosed Nuclei (%): 2% and 7%
  Population Tubulin-Different-Phenotype (%): 4% and 2%
  Total Cell Count: 2712 and 1180

## CCN(CC)CCCCNc1ncc2cc(-c3cc(OC)cc(OC)c3)c(NC(=O)NC(C)(C)C)nc2n1 [PD-173074]
[1]
  Population Apoptotic (%): 8%
  Population Fragmented Nuclei (%): 79%
  Population Healthy Nuclei (%): 8%
  Population Hoechst High Intensity Objects (%): 69%
  Population Membrane Permeable-Phenotype (%): 15%
  Population Mitochondria Different-Phenotype (%): 31%
  Population Mitotic Cells (%): 91%
  Population Normal (%): 30%
  Population Pyknosed Nuclei (%): 11%
  Population Tubulin-Different-Phenotype (%): 42%
  Total Cell Count: 685
[2]
  Population Apoptotic (%): 6%
  Population Fragmented Nuclei (%): 80%
  Population Healthy Nuclei (%): 1%
  Population Hoechst High Intensity Objects (%): 80%
  Population Membrane Permeable-Phenotype (%): 66%
  Population Mitochondria Different-Phenotype (%): 0%
  Population Mitotic Cells (%): 93%
  Population Normal (%): 19%
  Population Pyknosed Nuclei (%): 17%
  Population Tubulin-Different-Phenotype (%): 66%
  Total Cell Count: 917
[3]
  Population Fragmented Nuclei (%): 29%
  Population Healthy Nuclei (%): 52%
  Population Hoechst High Intensity Objects (%): 48%
  Population Membrane Permeable-Phenotype (%): 26%
  Population Mitochondria Different-Phenotype (%): 6%
  Population Normal (%): 51%
  Population Pyknosed Nuclei (%): 17%
  Population Tubulin-Different-Phenotype (%): 33%
  Total Cell Count: 693
[4]
  Population Apoptotic (%): 28%
  Population Fragmented Nuclei (%): 7%
  Population Healthy Nuclei (%): 85%
  Population Hoechst High Intensity Objects (%): 42%
  Population Membrane Permeable-Phenotype (%): 22%
  Population Mitochondria Different-Phenotype (%): 24%
  Population Mitotic Cells (%): 71%
  Population Normal (%): 57%
  Population Pyknosed Nuclei (%): 7%
  Population Tubulin-Different-Phenotype (%): 71%
  Total Cell Count: 1213
[5]
  Population Apoptotic (%): 32%
  Population Fragmented Nuclei (%): 84%
  Population Healthy Nuclei (%): 6%
  Population Hoechst High Intensity Objects (%): 55%
  Population Membrane Permeable-Phenotype (%): 36%
  Population Mitochondria Different-Phenotype (%): 15%
  Population Mitotic Cells (%): 68%
  Population Normal (%): 44%
  Population Pyknosed Nuclei (%): 8%
  Population Tubulin-Different-Phenotype (%): 26%
  Total Cell Count: 629
[6]
  Population Apoptotic (%): 0%
  Population Fragmented Nuclei (%): 91%
  Population Healthy Nuclei (%): 1%
  Population Hoechst High Intensity Objects (%): 60%
  Population Membrane Permeable-Phenotype (%): 0%
  Population Mitochondria Different-Phenotype (%): 20%
  Population Mitotic Cells (%): 100%
  Population Normal (%): 39%
  Population Pyknosed Nuclei (%): 6%
  Population Tubulin-Different-Phenotype (%): 60%
  Total Cell Count: 891
[7]
  Population Apoptotic (%): 28%
  Population Fragmented Nuclei (%): 17%
  Population Healthy Nuclei (%): 71%
  Population Hoechst High Intensity Objects (%): 36%
  Population Membrane Permeable-Phenotype (%): 25%
  Population Mitochondria Different-Phenotype (%): 9%
  Population Mitotic Cells (%): 71%
  Population Normal (%): 63%
  Population Pyknosed Nuclei (%): 11%
  Population Tubulin-Different-Phenotype (%): 50%
  Total Cell Count: 733
[8]
  Population Apoptotic (%): 15%
  Population Fragmented Nuclei (%): 16%
  Population Healthy Nuclei (%): 80%
  Population Hoechst High Intensity Objects (%): 27%
  Population Membrane Permeable-Phenotype (%): 20%
  Population Mitochondria Different-Phenotype (%): 6%
  Population Mitotic Cells (%): 85%
  Population Normal (%): 72%
  Population Pyknosed Nuclei (%): 2%
  Population Tubulin-Different-Phenotype (%): 58%
  Total Cell Count: 1994
